A short description of assay [1]: inhibitors of TNFa-induced NFkB p65 translocation, primary screen, imaging, HUVEC, MLSMR starter and 10KST1 sets (AID 438;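 active means inhibition above 20% together with a positive visual image hit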;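 further: compound added about 3h40 before a 20 min TNFalpha stimulation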;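 on inhibition: signal is the nuclear over cytoplasmic p65 intensity ratio per well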). The conditions noted are these: HUVEC TNFa-induced p65 nuclear translocation; cell count: measured here: nuclei count (cytotoxicity indicator), at 2.08 µM; inhibition: at 2 µM, stronger effect = higher value, 0% TNFa-plus-vehicle, 100% no-TNFa wells.
A short description of assay [2]: endothelial E-selectin expression blockers – imaging, HUVEC, immunofluorescence, MLSMR starter and 10KST1 sets, primary screen (AID 487).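 On inhibition: signal is fraction of cell area covered by stained E-selectin grains.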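 On nuclei count: 100% = median nuclei count of all wells on the same plate.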 The following applies: HUVEC TNFalpha-induced E-selectin immunofluorescence imaging, at 2 µM; inhibition: stronger effect = higher value; nuclei count: measured here: cell number, toxicity.
The nature of assay [3]: Primary imaging screen for DUSP6 inhibitors that restore phospho-Erk in transfected HeLa cells, chemical complementation (AID 609;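 active means compounds giving at least 50% inhibition in the cell-based MKP-3 phosphatase rescue imaging test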;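 on inhibition: phospho-Erk level distribution per well compared with pooled transfected vehicle control wells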). The following applies: HeLa MKP-3 transfected, phospho-Erk imaging KS statistic, at 10 µM, cells stimulated with TPA for 15 min.
In assay [4] the target is Dual specificity protein phosphatase 6 (Homo sapiens) (UniProt Q16828). The description is as above. The conditions noted are these: HeLa MKP-3 transfected, phospho-Erk imaging KS statistic; at 10 µM; stronger effect = higher value; cells stimulated with TPA for 15 min.
Sequence of Dual specificity protein phosphatase 6 (Homo sapiens) (Q16828 whole entry, looked up): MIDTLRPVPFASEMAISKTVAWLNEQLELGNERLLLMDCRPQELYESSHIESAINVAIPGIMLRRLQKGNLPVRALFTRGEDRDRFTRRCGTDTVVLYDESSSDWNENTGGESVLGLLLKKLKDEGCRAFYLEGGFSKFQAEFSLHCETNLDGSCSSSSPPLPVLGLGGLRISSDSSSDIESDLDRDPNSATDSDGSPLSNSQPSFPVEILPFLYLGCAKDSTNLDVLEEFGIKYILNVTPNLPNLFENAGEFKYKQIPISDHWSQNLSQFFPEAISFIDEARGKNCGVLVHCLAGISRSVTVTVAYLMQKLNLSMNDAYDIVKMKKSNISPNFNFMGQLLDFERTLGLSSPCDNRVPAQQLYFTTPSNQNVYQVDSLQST
Assay [5] concerns the target Voltage-gated potassium channel subunit beta-2 (Rattus norvegicus) (UniProt P62483). Kind of assay: inhibitors of rat Kvbeta2 reductase activity – biochemical, NADPH fluorescence, primary screen (AID 622;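 active means fluorescence slope higher than the sample average by over 3 SD, cut at about -0.22 in these data, passing the limit was not always enough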;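 further: slope of raw intensity against log time taken from 70 to 1610 s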). The following applies: recombinant KvBeta, 4-cyanobenzaldehyde reduction, at 10 µM, stronger effect = higher value.
The target is the same in assay [6]. The assay is described as follows: enhancers of rat Kvbeta2 NADPH turnover – biochemical, NADPH fluorescence, primary screen (AID 623;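 active means NADPH fluorescence slope more negative than the mean of all samples by about 3 SD, 99.7% confidence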;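 further: fluorescence intensity change per second fitted from 20 to 320 s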). The conditions noted are these: Recombinant KvBeta, NADPH fluorescence decrease slope, 10 min; at 10 µM; stronger effect = lower value.
Assay [7] has as its target Muscarinic acetylcholine receptor M4 (Homo sapiens) (UniProt P08173). The assay is described as follows: M4-linked GIRK flux change, two-sided – cell-based, HEK293 M4/GIRK, thallium flux, BTC-AM, M4 allosteric agonist project, primary screen (AID 625;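 active means fluorescence slope after compound addition differing from the mean of all tested samples at 99.7% confidence, mostly higher but some lower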;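 further: thallium influx through GIRK channels coupled to M4 in HEK293 cells with BTC-AM dye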). The conditions noted are these: at 10 µM, actives lie on both sides. The essentials: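 Material: HEK293 cells with M4 receptor and GIRK channels; Times: cells overnight at 37 °C, BTC-AM loading 1 h, reads 2 min total; Technique: kinetic BTC-AM fluorescence sampled at 1 Hz, 10 s pre-addition baseline; Read-out basis: slope over 15–24 s of trace normalized to starting intensity; Controls: carbachol positive, DMSO negative.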

Assay [8] in a line: inhibitors of larval lipid processing in zebrafish, primary screen, whole organism, PED6 fluorescence, gall bladder and intestine (AID 686;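 active means a full or partial loss of lipid-probe fluorescence in the fish gall bladder, intestine or both, judged by eye; inactive means no fluorescence loss, or compound toxic to the fish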;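 further: larvae 5 to 7 days old with five fish per well; signal comes from phospholipase A2 cleavage of quenched PED6 carried via bile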). The following applies: Zebrafish larvae PED6 lipid processing, fluorescence scoring; screened at 20 µM (by protocol). The essentials:
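Incubation: overnight exposure of larvae to compound plus PED6 / Test system: live zebrafish larvae aged 5-7 days, whole organism / Amount: 5 larvae per well / Read-out basis: visual per-well fluorescence inhibition score / Signal: visual fluorescence microscopy scoring of gall bladder, gut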

Assay [9] can be described thus: loss of swimming-algae plug formation – whole organism, Chlamydomonas reinhardtii, WT vs cilia-less mutant, absorbance, 96-well, primary screen (AID 463189;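 active means inhibition at or above 50% relative to wild type and mutant plate controls; inactive means inhibition below 50%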;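 further: 0% = wild type cc124 cells in DMSO and 100% = ciliumless bld1 mutant cells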). The conditions noted are these: Chlamydomonas reinhardtii gravitaxis, OD600 absorbance, 2 days; at 10 µM; stronger effect = higher value.
Setting [10] is: measured here: cell density z-score.
[11] abbreviates: measured here: nuclear c-Myc green intensity z-score.
Setting [12] is: measured here: nuclear pErk red intensity z-score, stronger effect = higher value.

The source made the active and inactive calls.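 How the source made its calls, unless noted: active means visually confirmed hit in the image check and inhibition above 20%; inconclusive means visually confirmed hit but inhibition not above 20%; inactive means no visual hit in the image check.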

Sequence of Muscarinic acetylcholine receptor M4 (Homo sapiens) (P08173 whole entry, looked up): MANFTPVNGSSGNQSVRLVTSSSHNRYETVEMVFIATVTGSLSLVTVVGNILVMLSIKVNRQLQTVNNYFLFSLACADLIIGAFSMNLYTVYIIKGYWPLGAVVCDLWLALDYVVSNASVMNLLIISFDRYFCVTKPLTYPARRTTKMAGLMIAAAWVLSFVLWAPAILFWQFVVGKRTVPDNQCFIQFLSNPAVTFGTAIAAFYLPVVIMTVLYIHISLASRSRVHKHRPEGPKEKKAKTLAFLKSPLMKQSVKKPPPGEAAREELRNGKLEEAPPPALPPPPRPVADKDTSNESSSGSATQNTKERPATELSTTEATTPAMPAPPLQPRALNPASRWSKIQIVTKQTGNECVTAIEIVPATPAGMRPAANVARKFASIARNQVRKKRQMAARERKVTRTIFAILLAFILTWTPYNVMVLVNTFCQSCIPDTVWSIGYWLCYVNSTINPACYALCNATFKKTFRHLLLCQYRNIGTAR
Sequence of Voltage-gated potassium channel subunit beta-2 (Rattus norvegicus) (P62483 whole entry, looked up): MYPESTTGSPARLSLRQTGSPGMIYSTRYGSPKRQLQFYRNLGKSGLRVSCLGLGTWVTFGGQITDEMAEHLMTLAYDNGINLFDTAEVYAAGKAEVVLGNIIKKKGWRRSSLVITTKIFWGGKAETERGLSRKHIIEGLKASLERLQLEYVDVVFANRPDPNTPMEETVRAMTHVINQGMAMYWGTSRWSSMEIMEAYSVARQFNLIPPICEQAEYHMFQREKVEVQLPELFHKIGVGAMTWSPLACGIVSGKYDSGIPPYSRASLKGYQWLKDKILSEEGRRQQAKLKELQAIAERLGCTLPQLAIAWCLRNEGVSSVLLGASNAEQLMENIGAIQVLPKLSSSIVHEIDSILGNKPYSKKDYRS

For the compound `N#Cc1ccc(-c2ccc(OCC(O)Cn3nnc4ccccc43)cc2)cc1` (centres undefined), in assay [1], the cell count amounted to 528. The inhibition (as a rule, the change of the read-out against control, counted positive when it falls) in assay [1] is -15.6% (inactive); in assay [2] it was -19.3% (inactive); in assay [4] it was 5.42% (inactive); in assay [9], 52.4% (active). Further, the nuclei count in assay [2] was 116%. Further, the z-score in assay [3] (setting [10]) was -2.55; in assay [3] (setting [11]) it was 0.882; in assay [3] (setting [12]), 0.638. Moreover, the values for the fluorescence slope in assay [5] and in assay [7] were -0.422 (inactive) and 0.00426 (inactive), respectively. Also, the NADPH fluorescence slope in assay [6] was -6e-06 (inactive). The compound was called inactive in assay [8].

Turning to `Cc1cc2ccccc2cc(C)c1=O`, the cell count in assay [1] turned out to be 388. Besides, the inhibition in assay [1] is -6.2% (inactive); in assay [2], -120% (inactive); in assay [4], -0.584% (inactive); in [9], -12% (inactive). The compound further showed a nuclei count in [2] of 168%. In addition, the z-score in [3] (setting [10]) was 1.48; in [3] (setting [11]), 0.00969; in [3] (setting [12]), -1.01. Besides, the values for the fluorescence slope in assay [5] and in assay [7] were -0.453 (inactive) and 0.00444 (inactive), respectively. Further, in assay [6], the NADPH fluorescence slope was -9e-05 (inactive). Besides, the compound was called inactive in assay [8].

For `CCCCC(=O)c1c(C)cc(C)[nH]c1=O`, in assay [1], the cell count was found to be 721. In addition, the inhibition was -6.7% (inactive) in assay [1], -99.5% (inactive) in assay [2], 3.97% (inactive) in assay [4] and 0.273% (inactive) in assay [9]. In assay [2], this compound showed a nuclei count of 191%. Also, the z-score turned out to be 0.203 in assay [3] (setting [10]), 0.876 in assay [3] (setting [11]) and 0.0182 in assay [3] (setting [12]). For the same compound, the fluorescence slope in [5] is -0.482 (inactive); in [7] it was 0.00582 (inactive). In addition, in assay [6], the NADPH fluorescence slope was -7.1e-05 (inactive). For the same compound, in [8], the outcome was inactive.

Regarding `N#Cc1nc(-c2cccs2)oc1NCc1ccc2c(c1)OCO2`, in assay [1], the cell count was 624. Also, the inhibition in assay [1] is -4.4% (inactive); in assay [2], -132% (inactive); in [4] it was 7.83% (inactive); in assay [9], 30.7% (inactive). In addition, in assay [2], the nuclei count came to 157%. In addition, the z-score in assay [3] (setting [10]) was -0.376; in assay [3] (setting [11]), -0.933; in [3] (setting [12]), 0.595. For the same compound, the results for the fluorescence slope in [5] and in assay [7] were -0.404 (inactive) and 0.00406 (inactive), respectively. Moreover, the NADPH fluorescence slope in assay [6] was -1.3e-05 (inactive). Further, the compound was called inactive in assay [8].

As for `CCSc1nnc(NC(=O)NC(CC)(C(F)(F)F)C(F)(F)F)s1`, the cell count in assay [1] worked out at 704. Further, the inhibition was 0.5% (inactive) in assay [1], -56.3% (inactive) in [2], 9.07% (inactive) in [4] and 22.7% (inactive) in assay [9]. The compound also came in with a nuclei count in [2] of 140%. Also, the z-score in assay [3] (setting [10]) was -0.466; in [3] (setting [11]), -0.955; in [3] (setting [12]), -0.238. The fluorescence slope in assay [5] is -0.431 (inactive); in assay [7], 0.00857 (inactive). The NADPH fluorescence slope in [6] was -5e-05 (inactive). Besides, the outcome in [8] was inactive.

`COC(=O)C(NC(=O)c1ccco1)(Nc1nc(C)cs1)C(F)(F)F` (centres undefined): in assay [1], the cell count amounted to 365. In addition, the inhibition in assay [1] is -1.1% (inactive); in assay [2], -89.2% (inactive); in [4], -6.59% (inactive); in assay [9] it was 14.1% (inactive). The same compound had a nuclei count in [2] of 178%. The z-score in assay [3] (setting [10]) was -0.487; in assay [3] (setting [11]), 0.248; in assay [3] (setting [12]) it was 1.38. Moreover, the values for the fluorescence slope in assay [5] and in [7] were -0.459 (inactive) and 0.00502 (inactive), respectively. Moreover, in [6], the NADPH fluorescence slope was -9.6e-05 (inactive). In addition, the compound was called inactive in assay [8].

As to `CN(C)CCCn1c(NC(=O)C2CCCCC2)nc2ccccc21`, the cell count in [1] was determined as 672. In addition, the inhibition in assay [1] is 9.7% (inactive); in assay [2], -32.4% (inactive); in [4], -3.95% (inactive); in [9], -0.148% (inactive). Moreover, the nuclei count in assay [2] amounted to 112%. The z-score is 0.036 in assay [3] (setting [10]), -0.199 in assay [3] (setting [11]) and -1.54 in [3] (setting [12]). Moreover, the fluorescence slope in [5] was -0.437 (inactive); in assay [7], 0.00538 (inactive). Besides, in assay [6], the NADPH fluorescence slope is -3.5e-05 (inactive). In assay [8], the result was inactive.

Turning to `O=S(=O)(c1ccccc1)N(CC(O)CN1CCCCC1)c1ccccc1` (centres undefined), the cell count in assay [1] amounted to 596. The inhibition is -4.6% (inactive) in [1], 36.6% (inactive) in assay [2], 5.42% (inactive) in assay [4] and 26.5% (inactive) in assay [9]. This compound returned a nuclei count in [2] of 84.8%. The results for the z-score in assay [3] (setting [10]), in [3] (setting [11]) and in assay [3] (setting [12]) were -0.887, 0.0372 and 0.232, respectively. In addition, the fluorescence slope in assay [5] was -0.342 (inactive); in assay [7], 0.00483 (inactive). The NADPH fluorescence slope in assay [6] was -2.3e-05 (inactive). Moreover, the compound was called inactive in assay [8].

Consider `Cn1c(=O)c2c(nc(NCCCO)n2Cc2cccc(C(F)(F)F)c2)n(C)c1=O`, for which the cell count in assay [1] turned out to be 652. Also, the inhibition in [1] was -11.8% (inactive); in [2], -70% (inactive); in assay [4], -5.95% (inactive); in assay [9], -3.98% (inactive). The compound further registered a nuclei count in [2] of 95.4%. For the same compound, the z-score in [3] (setting [10]) was -1.68; in assay [3] (setting [11]) it was -0.0388; in [3] (setting [12]), 0.32. The fluorescence slope in assay [5] is -0.492 (inactive); in [7], 0.00722 (inactive). Further, in assay [6], the NADPH fluorescence slope was -6.8e-05 (inactive). Moreover, in assay [8], the outcome was inactive.

Take `Cc1cc(C)n(-c2c(F)c(F)c(CN3CCCCC3)c(F)c2F)n1`: in assay [1], the cell count was 557. Further, the inhibition in assay [1] is 6.8% (inactive); in [2], 29.4% (inactive); in [4] it was 17.8% (inactive); in [9] it was 26% (inactive). Also, in assay [2], the nuclei count is 107%. In addition, the results for the z-score in [3] (setting [10]), in assay [3] (setting [11]) and in assay [3] (setting [12]) were -0.661, 0.711 and -1.05, respectively. The figures for the fluorescence slope in assay [5] and in [7] were -0.349 (inactive) and 0.00483 (inactive), respectively. Further, the NADPH fluorescence slope in [6] was 1.9e-06 (inactive). In assay [8], the compound was classed as inactive.

Take `C=CCOc1ccc(/C(O)=C2\C(=O)C(=O)N(CCN(C)C)C2c2cccs2)cc1` (centres undefined): in assay [1], the cell count is 642. The inhibition in [1] was 2.8% (inactive); in [2], -0.3% (inactive); in [4], 12.8% (inactive); in [9], 10.2% (inactive). In [2], this compound registered a nuclei count of 181%. Further, the values for the z-score in assay [3] (setting [10]), in assay [3] (setting [11]) and in assay [3] (setting [12]) were 0.295, 1.17 and 0.318, respectively. Moreover, the results for the fluorescence slope in assay [5] and in assay [7] were -0.469 (inactive) and 0.00599 (inactive), respectively. Also, the NADPH fluorescence slope in assay [6] is -6.6e-05 (inactive). Moreover, the outcome in [8] was inactive.

Turning to `CCOC(=O)c1[nH]c2ccccc2c1N=CN(CC)CC`, in assay [1], the cell count stood at 684. Also, the inhibition in assay [1] was 0.2% (inactive); in [2], -230% (inactive); in assay [4], 1.9e-07% (inactive); in assay [9], -14.4% (inactive). The same compound returned a nuclei count in assay [2] of 160%. The z-score in [3] (setting [10]) was -0.555; in [3] (setting [11]), 0.832; in assay [3] (setting [12]), 0.765. Further, the fluorescence slope in [5] is -0.472 (inactive); in assay [7], 0.00609 (inactive). Further, the NADPH fluorescence slope in [6] was -5.6e-05 (inactive). Moreover, the compound was called inactive in assay [8].

Take `COC(=O)C(NC(=O)c1ccc(F)cc1)(Nc1nc(C)cs1)C(F)(F)F` (centres undefined): in assay [1], the cell count came to 695. Also, the inhibition in [1] is -6.3% (inactive); in assay [2], -18.4% (inactive); in assay [4], -3.95% (inactive); in assay [9], 7.8% (inactive). Moreover, the nuclei count in assay [2] is 151%. Also, the z-score in [3] (setting [10]) was -0.266; in assay [3] (setting [11]), -0.66; in assay [3] (setting [12]), 0.98. Besides, the fluorescence slope is -0.444 (inactive) in assay [5] and 0.00339 (inactive) in assay [7]. The NADPH fluorescence slope in assay [6] was -4.6e-05 (inactive). Also, in [8], the call was inactive.

These data come from PubChem BioAssay.
